Experimental findings from ChEMBL document CHEMBL2176965, “Synthesis and biological investigations of nitric oxide releasing nateglinide and meglitinide type II antidiabetic prodrugs: in-vivo antihyperglycemic activities and blood pressure lowering studies” (J Med Chem, 2012) are described below.

The source made the active and inactive calls. No cut-off for these calls is given here.

For data set [1], the system named is Mus musculus. As to the kind of experiment: Effect on heart rate in C57BL/6 mouse at 63.01 umol/kg, po after 6 hrs (reference value: 439 bpm). In kind it is ADME, organism-based. Conditions: in vivo.
Data set [2] has as its system Rattus norvegicus. As to the kind of experiment: Antihyperglycemic activity in streptozotocin-induced diabetic Sprague-Dawley rat assessed as reduction in blood glucose level at 63.01 umol/kg, po after 24 hrs relative to control. In kind it is functional, organism-based. In a few lines: (§1)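 Male Sprague−Dawley rats (300−350 g) made diabetic with streptozotocin 65 mg/kg ip in citrate buffer pH 4.5, nonfasting. Animals with blood glucose 20−30 mmol/L at 48 h were selected, n = 4 per group. Oral dose 63.01 μmol/kg in water with 1% methyl cellulose; vehicle controls. Tail-vein glucose read by glucometer at 1, 3, 6, 24 h; change expressed as % of the 0 h level.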

The subject of data set [3] is Mus musculus. The data set can be described thus: Antihypertensive activity in C57BL/6 mouse assessed as reduction in systolic blood pressure at 63.01 umol/kg, po after 1 hr (reference value: 126.5 mmHg). In kind it is functional, Artery.
Data set [4] has as its system Mus musculus. As to the kind of experiment: Effect on heart rate in C57BL/6 mouse at 63.01 umol/kg, po after 1 hr (reference value: 449 bpm). In kind it is ADME, organism-based. The settings on record: in vivo.
The subject of data set [5] is Rattus norvegicus. The data set can be described thus: Antihyperglycemic activity in streptozotocin-induced diabetic Sprague-Dawley rat assessed as reduction in blood glucose level at 63.01 umol/kg, po after 1 hr relative to control. In kind it is functional. Set-up: scale not given: the % may be the effect or the level left. An outline of the steps: as §1
Data set [6] concerns Mus musculus. As to the kind of experiment: Effect on heart rate in C57BL/6 mouse at 63.01 umol/kg, po after 3 hrs (reference value: 448 bpm). In kind it is ADME, organism-based. Conditions: in vivo.
In data set [7] the test system is Mus musculus. The data set can be described thus: Antihypertensive activity in C57BL/6 mouse assessed as reduction in mean blood pressure at 63.01 umol/kg, po after 1 to 3 hrs. In kind it is functional, organism-based.
Data set [8] relates to Rattus norvegicus. As to the kind of experiment: Induction of hyperglycemia in streptozotocin-induced diabetic Sprague-Dawley rat assessed as increase in blood glucose level at 63.01 umol/kg, po after 24 hrs relative to control. In kind it is organism-based. Conditions: in vivo. In a few lines:
as §1

Data set [9] is described as follows: Induction of NO release in PBS buffer in presence of rat serum at pH 7.4 incubated for 6 hrs. Conditions: pH 7.4, 6 h. Set-up: concentration or dose not given beside the values. An outline of the steps: (§2)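 Compound (2.4 mL of 5.0 × 10−2 mM) incubated at 37 °C in PBS pH 7.4 with 90 μL rat serum, a source of nonspecific esterases, for 1, 3, 6 or 24 h. NO measured as nitrite by Griess reaction and expressed as % released.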

A short description of data set [10]: Induction of NO release in PBS buffer at pH 7.4 incubated for 4 hrs. In kind it is physicochemical. Set-up: concentration or dose not given beside the values. Conditions: pH 7.4, 4 h. An outline of the steps:
(§3)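 Compound (2.4 mL of 5.0 × 10−2 mM) incubated at 37 °C in phosphate buffer pH 7.4 for 1, 4, 6 or 24 h. Released NO quantified indirectly as nitrite by Griess reaction and expressed as % NO released.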

Data set [11] relates to Mus musculus. The data set can be described thus: Antihypertensive activity in C57BL/6 mouse assessed as reduction in systolic blood pressure at 63.01 umol/kg, po after 6 hrs (reference value: 126.2 mmHg). In kind it is functional, Artery.
Data set [12] in a line: Induction of NO release in PBS buffer in presence of rat serum at pH 7.4 incubated for 1 hr. Set-up: concentration or dose not given beside the values. The settings on record: pH 7.4, 1 h. In a few lines: as §2
A short description of data set [13]: Induction of NO release in PBS buffer in presence of rat serum at pH 7.4 incubated for 24 hrs. Set-up: concentration or dose not given beside the values. Conditions: pH 7.4, 24 h. An outline of the steps:
as §2

Data set [14] concerns Rattus norvegicus. As to the kind of experiment: Antihyperglycemic activity in streptozotocin-induced diabetic Sprague-Dawley rat assessed as reduction in blood glucose level at 63.01 umol/kg, po after 3 hrs relative to control. In kind it is functional. Set-up: scale not given: the % may be the effect or the level left. In a few lines: as §1
Data set [15] relates to Rattus norvegicus. As to the kind of experiment: Antihyperglycemic activity in streptozotocin-induced diabetic Sprague-Dawley rat assessed as reduction in blood glucose level at 63.01 umol/kg, po after 6 hrs relative to control. In kind it is functional. In a few lines:
as §1

Data set [16] can be described thus: Induction of NO release in PBS buffer at pH 7.4 incubated for 6 hrs. In kind it is physicochemical. Set-up: concentration or dose not given beside the values. The settings on record: pH 7.4, 6 h. In a few lines: as §3
The test system of data set [17] is Mus musculus. As to the kind of experiment: Antihypertensive activity in C57BL/6 mouse assessed as reduction in diastolic blood pressure at 63.01 umol/kg, po after 1 to 3 hrs. In kind it is functional, organism-based. Conditions: Artery.
Data set [18] can be described thus: Induction of NO release in PBS buffer at pH 7.4 incubated for 24 hrs. In kind it is physicochemical. Set-up: concentration or dose not given beside the values. Conditions: pH 7.4, 24 h. In a few lines: as §3
Data set [19] in a line: Induction of NO release in PBS buffer at pH 7.4 incubated for 1 hr. In kind it is physicochemical. Set-up: concentration or dose not given beside the values. The settings on record: pH 7.4, 1 h. An outline of the steps: as §3
Data set [20] relates to Rattus norvegicus. As to the kind of experiment: Induction of hyperglycemia in streptozotocin-induced diabetic Sprague-Dawley rat assessed as increase in blood glucose level at 63.01 umol/kg, po after 24 hrs relative to control. Conditions: in vivo.
A short description of data set [21]: Induction of NO release in PBS buffer in presence of rat serum at pH 7.4 incubated for 3 hrs. Set-up: concentration or dose not given beside the values. Conditions: pH 7.4, 3 h.
The species entered for data set [22] is Rattus norvegicus. The data set can be described thus: Activation of soluble guanylyl cyclase in rat superior mesenteric arteries assessed as reversal of phenylephrine-induced tone at 1 uM by wire myography. An outline of the steps: (§4)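 Denudation confirmed by no relaxation to acetylcholine (10 μM). Tone raised to 75% of maximal with phenylephrine (1−3 μM). Compounds added at 1 μM, without or with ODQ (10 μM), a soluble guanylyl cyclase inhibitor.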

Data set [23] concerns Mus musculus. As to the kind of experiment: Antihypertensive activity in C57BL/6 mouse assessed as reduction in systolic blood pressure at 63.01 umol/kg, po after 3 hrs (reference value: 118.3 mmHg). In kind it is functional, Artery.
For data set [24], the species on record is Rattus norvegicus. As to the kind of experiment: Activation of soluble guanylyl cyclase in rat superior mesenteric arteries assessed as reversal of phenylephrine-induced tone in presence of ODQ at 1 uM by wire myography. In a few lines:
as §4

In data set [25] the test system is Mus musculus. As to the kind of experiment: Antihypertensive activity in C57BL/6 mouse assessed as reduction in diastolic blood pressure at 63.01 umol/kg, po after 3 hrs. In kind it is functional, organism-based. The settings on record: Artery.

As to `COc1ccc(Cl)cc1C(=O)NCCc1ccc(C(=O)OCCO[N+](=O)[O-])cc1`, the Activity in data set [1] was 435 bpm; in [3], 105.8 mmHg; in [4] it was 454 bpm; in [5], 20%; in data set [6] it was 458 bpm; in [8] it was “Non-toxic”. Further, the Activity in [9] is recorded as 2.6%; in data set [10] it was 7.2%; in [11], 103.4 mmHg; in data set [12] it was 2.1%; in [13] it was 3.8%; in data set [14], 12.5%. In addition, the Activity in [16] is listed as 7.7%; in data set [18], 9.4%; in [19], 4.1%; in data set [20] it was “Non-toxic”; in data set [21] it was 2.3%. Also, the outcome in [2] was inactive. Also, the result in data set [7], in data set [15] and in data set [17] was Active.

Consider `CCN(CC)/[N+]([O-])=N/OCOC(=O)c1ccc(CCNC(=O)c2cc(Cl)ccc2OC)cc1`, for which the Activity in data set [1] is reported as 435 bpm; in data set [3] it was 96.8 mmHg; in data set [4], 454 bpm; in data set [5] it was 20%; in data set [6], 458 bpm; in data set [8], “Non-toxic”. The Activity came to 61.5% in data set [9]; 6% in [10]; 103.4 mmHg in data set [11]; 54.5% in data set [12]; 63.6% in [13]; 12.5% in [14]. The Activity in data set [16] was 6.1%; in data set [18], 6.5%; in [19], 4.2%; in data set [20], “Non-toxic”; in [21] it was 55.9%. The outcome in [2] was inactive. The result in data set [7], in [15] and in data set [17] was Active.

Regarding `COc1ccc(Cl)cc1C(=O)NCCc1ccc(C(=O)O)cc1` [MEGLITINIDE], the result in data set [2] was inactive. For the same compound, the Activity in data set [5] was 30.5%; in data set [14], 8.8%. The outcome in data set [15] was Active.

Turning to `COc1ccc(Cl)cc1C(=O)NCCc1ccc(C(=O)OCO/N=[N+](\[O-])N2CCCC2)cc1`, the Activity in [1] is given as 435 bpm; in [3], 90.3 mmHg; in [4], 454 bpm; in [5], 20%; in [6], 458 bpm; in data set [8] it was “Non-toxic”. Besides, the Activity in [9] was 59.2%; in data set [10], 5.7%; in [11], 103.4 mmHg; in data set [12], 37.6%; in data set [13] it was 60.5%; in data set [14], 12.5%. Moreover, the Activity in data set [16] is on record as 7.2%; in data set [18] it was 8.9%; in data set [19], 5.1%; in data set [20], “Non-toxic”; in [21] it was 51.7%. Moreover, the outcome in [2] was inactive. Further, the outcome in data set [7] and in data set [17] was Active.

As for `CCN(CC)/[N+]([O-])=N\OCOC(=O)[C@@H](Cc1ccccc1)NC(=O)[C@H]1CC[C@H](C(C)C)CC1`, the Activity was 435 bpm in data set [1]; 113 mmHg in data set [3]; 454 bpm in data set [4]; 21.1% in [5]; 458 bpm in data set [6]; “Non-toxic” in [8]. Also, the Activity is recorded as 57.2% in [9]; 5.1% in data set [10]; 134.4 mmHg in data set [11]; 44.9% in [12]; 72.2% in data set [13]; 23.5% in data set [14]. Besides, the Activity in data set [15] is listed as 34.1%; in [16], 58.8%; in data set [18], 61.3%; in data set [19] it was 4.4%; in data set [20] it was “Non-toxic”; in data set [23], 98.1 mmHg. Besides, the Activity in data set [21] came to 50.2%. Besides, the result in data set [7], in [22] and in data set [17] was Active. For the same compound, the result in data set [24] was inactive.

Consider `CC(C)[C@H]1CC[C@H](C(=O)N[C@H](Cc2ccccc2)C(=O)OCCO[N+](=O)[O-])CC1`, for which the Activity in data set [1] is on record as 435 bpm; in data set [3] it was 129.9 mmHg; in data set [4], 454 bpm; in data set [5], 8.2%; in data set [6], 458 bpm; in [8], “Non-toxic”. In addition, the Activity is reported as 3.9% in data set [9]; 7.5% in data set [10]; 103.4 mmHg in [11]; 1.3% in data set [12]; 6.3% in data set [13]; 13.4% in [14]. In addition, the Activity in data set [15] is recorded as 20.5%; in [16] it was 7.7%; in [18], 9.2%; in [19] it was 6.7%; in data set [20], “Non-toxic”; in [21] it was 1.9%. Moreover, the outcome in data set [22] was Active. Besides, in [24], the outcome was inactive.

Regarding `CC(C)[C@H]1CC[C@H](C(=O)N[C@H](Cc2ccccc2)C(=O)O)CC1` [NATEGLINIDE], the Activity in data set [5] was found to be 13.8%; in [14] it was 26.4%; in data set [15] it was 30.6%.

Regarding `CC(C)[C@H]1CC[C@H](C(=O)N[C@H](Cc2ccccc2)C(=O)OCO/N=[N+](/[O-])N2CCCC2)CC1`, the Activity came out at 435 bpm in data set [1]; 108.4 mmHg in data set [3]; 454 bpm in data set [4]; 8.1% in data set [5]; 458 bpm in data set [6]; 48.7% in data set [8]. Further, the Activity worked out at 50.1% in data set [9]; 6.8% in data set [10]; 134.3 mmHg in data set [11]; 40.2% in data set [12]; 65.3% in [13]; 22.6% in data set [14]. The Activity in [16] stood at 52.7%; in data set [18] it was 59.9%; in data set [19] it was 6.7%; in [23] it was 106.2 mmHg; in [21], 47.2%. The outcome in data set [7] was Active. Besides, the result in data set [25] and in data set [15] was inactive.
